Our source for the EC50 values is PubChem BioAssay AID623977 (Vanderbilt High Throughput Screening Facility, 2012).

The experiment addresses G protein-activated inward rectifier potassium channel 2 (Homo sapiens) + G protein-activated inward rectifier potassium channel 1 (Homo sapiens) (UniProt P48051+P48549). In words: GIRK1/2 channel activators by patch clamp, confirmation, orthogonal assay for GIRK activator project, HEK-293 hGIRK1/2, whole-cell voltage clamp, Ba2+-sensitive current (AID 623977). Particulars: HEK-293 hGIRK1/2, whole-cell patch clamp current. In short, it runs like this:
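System: HEK-293 cells stably expressing human GIRK1/2 channels | Signal: Whole-cell voltage clamp held at -70 mV | Buffer or medium: 20 mM K+ bath, pH 7.4, KCl pipette solution | Times: Cells patched 24–72 h after plating | Doses: Compound in extracellular bath solution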

pEC50: −log10 of the molar value.

G protein-activated inward rectifier potassium channel 2 (Homo sapiens) + G protein-activated inward rectifier potassium channel 1 (Homo sapiens), sequence (P48051 whole entry, looked up): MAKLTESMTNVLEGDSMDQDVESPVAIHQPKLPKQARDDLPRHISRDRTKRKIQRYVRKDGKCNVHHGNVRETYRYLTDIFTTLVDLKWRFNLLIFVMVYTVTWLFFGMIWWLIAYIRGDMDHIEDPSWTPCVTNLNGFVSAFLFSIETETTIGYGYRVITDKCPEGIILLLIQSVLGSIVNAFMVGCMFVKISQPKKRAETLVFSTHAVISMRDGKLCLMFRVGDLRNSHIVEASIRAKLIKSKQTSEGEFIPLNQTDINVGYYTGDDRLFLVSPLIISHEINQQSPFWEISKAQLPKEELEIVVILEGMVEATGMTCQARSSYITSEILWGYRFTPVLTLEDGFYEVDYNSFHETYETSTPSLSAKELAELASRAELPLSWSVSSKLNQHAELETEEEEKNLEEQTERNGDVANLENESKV
G protein-activated inward rectifier potassium channel 2 (Homo sapiens) + G protein-activated inward rectifier potassium channel 1 (Homo sapiens), sequence (P48549 whole entry, looked up): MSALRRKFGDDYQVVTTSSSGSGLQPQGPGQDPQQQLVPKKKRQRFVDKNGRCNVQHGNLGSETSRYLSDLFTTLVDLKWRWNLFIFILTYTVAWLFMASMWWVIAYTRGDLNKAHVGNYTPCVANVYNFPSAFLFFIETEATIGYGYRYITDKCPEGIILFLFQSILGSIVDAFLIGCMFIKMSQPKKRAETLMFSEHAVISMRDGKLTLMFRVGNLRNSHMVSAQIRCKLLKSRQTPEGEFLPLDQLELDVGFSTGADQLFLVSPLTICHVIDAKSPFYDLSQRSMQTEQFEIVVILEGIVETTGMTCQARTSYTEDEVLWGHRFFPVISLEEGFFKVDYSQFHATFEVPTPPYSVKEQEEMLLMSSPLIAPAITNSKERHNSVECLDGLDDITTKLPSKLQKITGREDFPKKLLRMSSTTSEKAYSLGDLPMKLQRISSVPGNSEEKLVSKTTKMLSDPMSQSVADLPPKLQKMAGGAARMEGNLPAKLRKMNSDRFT

For `Cc1cc(NC(=O)Nc2ccc(F)c(F)c2)n(-c2ccccc2)n1`, the pEC50 was 7.27.

As a reminder, the pEC50 is −log10 of the EC50, conventionally taken in molar units.
